Tests used:
[1] = tested on: K562; assay: Induction of apoptosis in human K562 cells assessed as necrotic cells at 2 uM after 24 hrs by Annexin V-FITC/propidium iodide staining-based flow cytometry (reference value: 0.035%); assay type: functional
[2] = tested on: K562; assay: Induction of apoptosis in human K562 cells assessed as early apoptotic cells at 2 uM after 24 hrs by Annexin V-FITC/propidium iodide staining-based flow cytometry (reference value: 4.78%); assay type: functional
[3] = tested on: K562; assay: Induction of apoptosis in human K562 cells after 24 hrs by Annexin V-FITC/propidium iodide staining-based flow cytometric method; assay type: functional, cell-based
[4] = tested on: K562; assay: Induction of apoptosis in human K562 cells assessed as late apoptotic cells at 2 uM after 24 hrs by Annexin V-FITC/propidium iodide staining-based flow cytometry (reference value: 2.83%); assay type: functional
[5] = tested on: K562; assay: Induction of apoptosis in human K562 cells assessed as necrotic cells at 1 uM after 24 hrs by Annexin V-FITC/propidium iodide staining-based flow cytometry (reference value: 0.035%); assay type: functional
[6] = tested on: K562; assay: Induction of apoptosis in human K562 cells assessed as late apoptotic cells at 1 uM after 24 hrs by Annexin V-FITC/propidium iodide staining-based flow cytometry (reference value: 2.83%); assay type: functional
[7] = tested on: K562; assay: Induction of apoptosis in human K562 cells assessed as viable cells at 2 uM after 24 hrs by Annexin V-FITC/propidium iodide staining-based flow cytometry (reference value: 92.4%); assay type: functional
[8] = tested on: PC-3; assay: Antiproliferative activity against human PC3 cells after 48 hrs by MTT assay; assay type: functional, cell-based; details: PC-3, 48 h
In short: (§1)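 Cells grown in RPMI1640 with 10% FBS at 37°C, 5% CO2. Seeded at 4000–5000 cells/well for 8 h, then exposed to a range of compound concentrations for 48 h. 0.5% MTT solution added for 4 h, formazan dissolved in DMSO, absorbance read at 570 nm. IC50 derived from inhibition ratios, given as mean ± standard deviation of two or three separate determinations.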

[9] = tested on: K562; assay: Induction of apoptosis in human K562 cells assessed as viable cells at 1 uM after 24 hrs by Annexin V-FITC/propidium iodide staining-based flow cytometry (reference value: 92.4%); assay type: functional
[10] = tested on: K562; assay: Induction of apoptosis in human K562 cells assessed as early apoptotic cells at 1 uM after 24 hrs by Annexin V-FITC/propidium iodide staining-based flow cytometry (reference value: 4.78%); assay type: functional
[11] = target: Histone deacetylase (HDAC1 and HDAC2) (Homo sapiens, UniProt Q13547+Q92769); assay: Inhibition of HDAC1/2 in human HeLa cell nuclear extract using COLOR DE LYS as substrate pretreated for 5 mins followed by substrate addition measured after 30 mins by UV-absorption method; assay type: cell-based
[12] = tested on: HeLa; assay: Antiproliferative activity against human HeLa cells after 48 hrs by MTT assay; assay type: functional, cell-based; in short: as §1
[13] = tested on: MOLT-4; assay: Antiproliferative activity against human MOLT4 cells after 48 hrs by MTT assay; assay type: functional, cell-based; details: MOLT-4, 48 h
[14] = tested on: K562; assay: Antiproliferative activity against human K562 cells after 48 hrs by MTT assay; assay type: functional, cell-based; details: K562, 48 h
[15] = tested on: HEL; assay: Antiproliferative activity against human HEL cells after 48 hrs by MTT assay; assay type: functional, cell-based

O=C(CCCCCCC(=O)Nc1ccccc1)NO [VORINOSTAT]
Activity [1]: 0.05% | Activity [2]: 6.97% | Activity [3]: Dose-dependent effect | Activity [4]: 4.04% | Activity [5]: 0.06% | Activity [6]: 2.99% | Activity [7]: 88.9% | IC50 [8]: 13.9 µM | Activity [9]: 90.8% | Activity [10]: 6.1%

O=C(NO)c1ccc(CN(Cc2ccccc2)Cc2ccc3ccccc3n2)cc1
IC50 [11]: 0.836 µM

COc1ccc(N(Cc2ccc3ccccc3n2)C(=O)c2ccc(/C=C/C(=O)NO)cc2)cc1
IC50 [11]: 0.744 µM

O=C(NO)c1ccc(CNCc2ccc3cccc(Cl)c3n2)cc1
IC50 [11]: > 1 µM

O=C(/C=C/c1ccc(CC(=O)N(Cc2ccc3cc(Br)ccc3n2)c2ccccc2)cc1)NO
IC50 [11]: > 1 µM

O=C(/C=C/c1ccc(C(=O)N(Cc2ccc3ccccc3n2)c2ccccc2)cc1)NO
IC50 [11]: > 1 µM

COc1cccc2ccc(CN(C(=O)c3ccc(/C=C/C(=O)NO)cc3)c3ccccc3)nc12
IC50 [11]: 0.724 µM

O=C(/C=C/c1cccc(CN(Cc2ccccc2)Cc2ccc3cc(Br)ccc3n2)c1)NO
IC50 [11]: > 1 µM

CCCCCCN(Cc1cccc(/C=C/C(=O)NO)c1)Cc1ccc2cc(Br)ccc2n1
IC50 [11]: > 1 µM

O=C(/C=C/c1cccc(CNCc2ccc3cc(Br)ccc3n2)c1)NO
IC50 [11]: 0.559 µM

COc1ccc2nc(CN(C(=O)Cc3ccc(/C=C/C(=O)NO)cc3)c3ccccc3)ccc2c1
IC50 [11]: 0.56 µM

O=C(/C=C/c1ccc(C(=O)N(Cc2ccc3ccccc3n2)c2ccc(Br)cc2)cc1)NO
IC50 [11]: > 1 µM

O=C(/C=C/c1ccc(C(=O)N(Cc2ccc3cc(Br)ccc3n2)c2ccccc2)cc1)NO
IC50 [11]: > 1 µM

COc1cccc2ccc(CNCc3ccc(/C=C/C(=O)NO)cc3)nc12
IC50 [11]: 0.206 µM | IC50 [12]: 3.33 µM | IC50 [8]: 4.6 µM | IC50 [13]: 0.19 µM | IC50 [14]: 0.75 µM | IC50 [15]: 0.22 µM

O=C(/C=C/c1ccc(CC(=O)N(Cc2ccc3ccccc3n2)c2ccccc2)cc1)NO
IC50 [11]: 0.72 µM
